Columns and labels:
Rattus norvegicus [1] = experiment: Effect on food intake in rat at 1 mg/kg/day measured during first week (reference value: 19.1 +/- 1.7 gms); format: ADME, organism-based; conditions: in vivo
Outline: (§1)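 Male rats dosed orally at 1, 5, 10 or 50 mg/kg/day in 1% CMC. Average food intake in grams per rat per week measured over a 2-week period, first and second weeks reported separately. N = 8, Student's t test against the 1% CMC control.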

Rattus norvegicus [2] = experiment: Effect on food intake in rat at 5 mg/kg/day measured during first week (reference value: 19.1 +/- 1.7 gms); format: ADME, organism-based; conditions: in vivo; outline: as §1
Rattus norvegicus [3] = experiment: Effect on food intake in rat at 10 mg/kg/day measured during second week (reference value: 23.4 +/- 1.8 gms); format: ADME, organism-based; conditions: in vivo; outline: as §1
Rattus norvegicus [4] = experiment: Effect on liver weight in rat at 50 mg/kg/day administered for 16 days measured 24 hrs after last drug dosage relative to total body weight (reference value: 4.22 +/- 0.29%); format: ADME, organism-based; conditions: in vivo
Rattus norvegicus [5] = experiment: Effect on heart weight in rat at 1 mg/kg/day administered for 16 days measured 24 hrs after last drug dosage relative to total body weight (reference value: 0.37 +/- 0.04%); format: ADME, organism-based; conditions: in vivo
Rattus norvegicus [6] = experiment: Effect on kidney weight in rat at 5 mg/kg/day administered for 16 days measured 24 hrs after last drug dosage relative to total body weight (reference value: 0.92 +/- 0.04%); format: ADME, organism-based; conditions: in vivo
Rattus norvegicus [7] = experiment: Effect on kidney weight in rat at 10 mg/kg/day administered for 16 days measured 24 hrs after last drug dosage relative to total body weight (reference value: 0.92 to 0.96%); format: ADME, organism-based; conditions: in vivo
Rattus norvegicus [8] = experiment: Effect on kidney weight in rat at 50 mg/kg/day administered for 16 days measured 24 hrs after last drug dosage relative to total body weight (reference value: 0.92 +/- 0.04%); format: ADME, organism-based; conditions: in vivo
Rattus norvegicus [9] = experiment: Effect on brain weight in rat at 1 mg/kg/day administered for 16 days measured 24 hrs after last drug dosage relative to total body weight (reference value: 0.67 +/- 0.05%); format: ADME, organism-based; conditions: in vivo
Rattus norvegicus [10] = experiment: Effect on brain weight in rat at 5 mg/kg/day administered for 16 days measured 24 hrs after last drug dosage relative to total body weight (reference value: 0.67 +/- 0.05%); format: ADME, organism-based; conditions: in vivo
Rattus norvegicus [11] = experiment: Effect on vas deferens and epididymis weight in rat at 1 mg/kg/day administered for 16 days measured 24 hrs after last drug dosage relative to total body weight (reference value: 0.22 +/- 0.04%); format: ADME, organism-based; conditions: in vivo
Rattus norvegicus [12] = experiment: Effect on testes weight in rat at 1 mg/kg/day administered for 16 days measured 24 hrs after last drug dosage relative to total body weight (reference value: 1.08 +/- 0.08%); format: ADME, organism-based, Testis; conditions: in vivo
Rattus norvegicus [13] = experiment: Effect on vesicular gland weight in rat at 1 mg/kg/day administered for 16 days measured 24 hrs after last drug dosage relative to total body weight (reference value: 0.10 +/- 0.04%); format: ADME, organism-based; conditions: in vivo
Rattus norvegicus [14] = experiment: Hypocholesterolemic activity in rat assessed as [14C]palmitic acid level in heart at 10 mg/kg/day administered for 1 week measured after 22 hrs on day 7 by scintillation counting analysis (reference value: 0.23 +/- 0.10%); format: functional
Outline: (§2)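 Male Sprague-Dawley rats on lab chow dosed orally once daily for 1 week at 10 mg/kg/day, suspended in 1% CMC, or given vehicle alone. On day 7, 5 μCi [1-14C]palmitic acid given orally. Killed after 22 hr; organs made into 10% water homogenates. Aliquots of 0.1 cc of homogenate, urine, blood or feces were digested and scintillation counted. Output is % of dose per tissue, N = 6.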

Rattus norvegicus [15] = experiment: Hypocholesterolemic activity in rat assessed as [14C]palmitic acid level in spleen at 10 mg/kg/day administered for 1 week measured after 22 hrs on day 7 by scintillation counting analysis (reference value: 0.46 +/- 0.24%); format: functional; outline: as §2
Rattus norvegicus [16] = experiment: Hypocholesterolemic activity in rat assessed as [14C]cholesterol level in kidney at 10 mg/kg/day administered for 1 week measured after 22 hrs on day 7 by scintillation counting analysis (reference value: 0.69 +/- 0.27%); format: functional
Outline: (§3)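 Male rats were dosed orally for 1 week (10 mg/kg/day) or with 1% CMC. On day 7 they received 5 μCi [4-14C]cholesterol orally and were killed after 22 hr. Organs were homogenized (10% in water); 0.1-cc aliquots of homogenate, urine, blood or feces were digested with Protosol. Samples were counted in toluene/Triton X-100 (2:1) scintillant with 0.4% PPO and 0.01% POPOP. Results are % of dose per tissue, N = 6.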

Rattus norvegicus [17] = experiment: Hypocholesterolemic activity in rat assessed as [14C]cholesterol level in heart at 10 mg/kg/day administered for 1 week measured after 22 hrs on day 7 by scintillation counting analysis (reference value: 0.39 +/- 0.13%); format: functional; outline: as §3
Rattus norvegicus [18] = experiment: Hypocholesterolemic activity in rat assessed as [14C]cholesterol level in lung at 10 mg/kg/day administered for 1 week measured after 22 hrs on day 7 by scintillation counting analysis (reference value: 1.99 +/- 1.18%); format: functional; outline: as §3
Rattus norvegicus [19] = experiment: Hypocholesterolemic activity in rat assessed as [14C]cholesterol level in brain at 10 mg/kg/day administered for 1 week measured after 22 hrs on day 7 by scintillation counting analysis (reference value: 0.12 +/- 0.04%); format: functional; outline: as §3
Rattus norvegicus [20] = experiment: Hypocholesterolemic activity in rat assessed as [14C]cholesterol level in vas deferens at 10 mg/kg/day administered for 1 week measured after 22 hrs on day 7 by scintillation counting analysis (reference value: 0.03 +/- 0.02%); format: functional; outline: as §3
Rattus norvegicus [21] = experiment: Hypocholesterolemic activity in rat assessed as [14C]cholesterol level in chyme at 10 mg/kg/day administered for 1 week measured after 22 hrs on day 7 by scintillation counting analysis (reference value: 8.72 +/- 4.95%); format: functional; outline: as §3
Rattus norvegicus [22] = experiment: Hypocholesterolemic activity in Sprague-Dawley rat assessed as serum cholesterol level at 10 mg/kg/day, po administered via intubation measured on day 10 by Liebermann-Burchard reaction (reference value: 100%); format: functional
[23] = Toxicity in ip dosed CF1 mouse assessed as animal death; format: organism-based; conditions: in vivo
Outline: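 Male CF1 mice given active propanones ip over 10 mg to 6 g/kg where solubility allowed; deaths recorded to estimate LD50.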

Rattus norvegicus [24] = experiment: Effect on RNA content in rat liver at 10 mg/kg/day administered for 16 days (reference value: 100 +/- 8%); format: ADME, organism-based; conditions: in vivo, 384 h
Rattus norvegicus [25] = experiment: Effect on DNA content in rat liver at 10 mg/kg/day administered for 16 days (reference value: 100 +/- 25%); format: ADME, organism-based; conditions: in vivo, 384 h
Rattus norvegicus [26] = experiment: Effect on lipid content in rat liver at 10 mg/kg/day administered for 16 days (reference value: 100 +/- 16%); format: ADME, organism-based; conditions: in vivo, 384 h
Rattus norvegicus [27] = experiment: Increase in lipase level in rat serum at 10 mg/kg/day administered for 16 days relative to control; format: functional
Outline: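 Male Sprague-Dawley rats on rodent chow and water ad libitum; compound suspended in 1% CMC-H2O, 10 mg/kg/day by oral intubation, dose set from weekly weights; controls given 1% CMC. Serum lipase measured with a commercial serum lipase kit after 16 days of dosing; value given as percent of control, N = 8; p by Student's t test.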

Rattus norvegicus [28] = experiment: Hypocholesterolemic activity in [14C]palmitic acid-treated rat assessed as decrease in 14C fatty acid incorporation into cholesterol ester fraction in liver at 10 mg/kg/day administered for 1 week by scintillation counting analysis; format: functional; set-up: scale not given: the % may be the effect or the level left

Cc1ccc(OCC(=O)COc2ccc(C)cc2)cc1
Activity (Rattus norvegicus [1]): 19.2 g
Activity (Rattus norvegicus [2]): 18.8 g
Activity (Rattus norvegicus [3]): 28.6 g
Activity (Rattus norvegicus [4]): 4.57%
Activity (Rattus norvegicus [5]): 0.38%
Activity (Rattus norvegicus [6]): 0.88%
Activity (Rattus norvegicus [7]): 0.93%
Activity (Rattus norvegicus [8]): 0.88%
Activity (Rattus norvegicus [9]): 0.74%
Activity (Rattus norvegicus [10]): 0.73%
Activity (Rattus norvegicus [11]): 0.23%
Activity (Rattus norvegicus [12]): 1.12%
Activity (Rattus norvegicus [13]): 0.19%
Activity (Rattus norvegicus [14]): 0.26%
Activity (Rattus norvegicus [15]): 0.37%
Activity (Rattus norvegicus [16]): 1.29%
Activity (Rattus norvegicus [17]): 0.58%
Activity (Rattus norvegicus [18]): 2.45%
Activity (Rattus norvegicus [19]): 0.16%
Activity (Rattus norvegicus [20]): 0.07%
Activity (Rattus norvegicus [21]): 9.21%
Activity (Rattus norvegicus [22]): 50%
LD50 [23]: 1500 mg/kg
Activity (Rattus norvegicus [24]): 104%
Activity (Rattus norvegicus [25]): 81%
Activity (Rattus norvegicus [26]): 88%
fold change (FC) (Rattus norvegicus [27]): 2
Activity (Rattus norvegicus [28]): 46%
